Screens from PubChem BioAssay.
Sampled rows, rich in hits. Any-hit rate of the full collection: about 5.9%.
Pf Dd2 growth = blocks growth of Plasmodium falciparum Dd2 parasites. P. falciparum Dd2 growth, SYBR Green, 72 h; stronger effect = lower value. activity change, % at 10 µM. hit rate 2.3% among 94,000; in the data active means activity change below about -80%; inconclusive means no clear call, values can overlap the other calls
IDH1 R132H inh = IDH1 R132H (human) inhibition; O75874; IDH1 R132H reductase, diaphorase/resazurin fluorescence, 60 min; inhibition, % at 10 µM; hit rate 0.18% among 70,000; AID 624101; in the data active means inhibition above about 34%; inconclusive means no clear call, values can overlap the other calls; inactive means below about 11%;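 further: 0% = DMSO and 100% = no enzyme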
KDM4C inh = KDM4C (human) demethylase inhibition | Q9H3R0 | GST-KDM4C 2-372, H3K9me3 peptide, LANCE TR-FRET | inhibition, % at 12.5 µM | hit rate 0.15% among 96,000;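 active means mean replicate inhibition above about 25%, with at least 55% of replicates also reaching it, limit read from the data, passing the limit was not always enough; inconclusive means only one of those two conditions met; inactive means neither condition met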
Target sequence (Q9H3R0 2-372 limits assumed): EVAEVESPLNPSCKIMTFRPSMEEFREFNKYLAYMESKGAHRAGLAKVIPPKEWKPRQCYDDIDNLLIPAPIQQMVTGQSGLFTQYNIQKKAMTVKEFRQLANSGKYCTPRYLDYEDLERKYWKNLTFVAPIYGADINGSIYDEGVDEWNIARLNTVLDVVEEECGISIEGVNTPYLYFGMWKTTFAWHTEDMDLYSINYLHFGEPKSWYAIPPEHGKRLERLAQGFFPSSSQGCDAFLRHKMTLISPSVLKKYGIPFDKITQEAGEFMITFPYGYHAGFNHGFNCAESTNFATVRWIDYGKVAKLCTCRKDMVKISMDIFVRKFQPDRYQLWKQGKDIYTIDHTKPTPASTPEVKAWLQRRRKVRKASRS
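Test system – GST-tagged GASC-1 (JMJD2C) catalytic fragment, aa 2-372 · Medium – HEPES buffer, pH 7.5, plus ascorbate · Reagent – H3K9me3 peptide with Fe(II)/2OG · Compound – one test concentration per compound · Timing – 30 min reaction, 60 min detection, RT · Technique – TR-FRET with Eu antibody and ULight streptavidin, EDTA stop · Read-out basis – inhibition from TR-FRET ratio decrease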
T cruzi growth-1 = blocks T. cruzi growth in NIH3T3 culture; inhibition, % at 8.34 µM; hit rate 5.9% among 77,000; AID 624255; T. cruzi beta-gal in NIH3T3, GalScreen luminescence, 90 h;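 active means mean inhibition above about 93%, with at least 55% of replicates each passing it, limit read from the data, passing the limit was not always enough; inconclusive means only one of those two conditions holds; inactive means neither condition holds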
T cruzi growth-2 = Trypanosoma cruzi proliferation inhibition; shares compounds with T cruzi growth-1; T. cruzi beta-gal in NIH3T3, GalScreen luminescence, 90 h; inhibition, % at 8.35 µM; hit rate 72% among 5,600;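 active means mean replicate inhibition above about 95% and at least 55% of replicates individually reaching it, limit read from the data; inconclusive means only one of the two criteria is met; inactive means neither criterion is met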
T cruzi growth-3 = Trypanosoma cruzi proliferation inhibition | T. cruzi beta-gal in NIH3T3, GalScreen luminescence, 90 h | hit rate 21% among 5,600 | AID 651740 | inhibition, % at 2.09 µM | shares compounds with T cruzi growth-1;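 active means mean inhibition above about 95%, with at least 55% of replicates also reaching it, limit read from the data; inconclusive means meets just one of the two conditions; inactive means meets neither condition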;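 further: plate controls were neutral control median for no effect and positive control median for full effect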
NIH3T3 tox = kills mouse NIH/3T3 fibroblasts; hit rate 14% among 5,600; shares compounds with T cruzi growth-1; AID 651742; NIH/3T3 viability, CellTiter-Glo ATP luminescence, 90 h; cytotoxicity (signal decrease), % at 8.35 µM;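 active means mean signal decrease across replicates above about 35% based on untreated-well scatter, with enough replicates individually passing, limit read from the data; inconclusive means no rule stated though some were filed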;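 further: 0% = median of neutral control wells and 100% = median of positive control wells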
3T3 cytotox 2 = cytotoxicity in mouse NIH/3T3 fibroblasts. shares compounds with T cruzi growth-1. hit rate 56% among 5,600. inhibition, % at 24.9 µM. NIH/3T3 viability, CellTiter-Glo ATP luminescence, 90 h. AID 651744;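 active means mean loss of cell viability signal at or above a set limit, and enough replicates individually reaching it; inconclusive means meets only the mean limit or only the replicate share; inactive means meets neither condition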;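 further: 0% = median of neutral control wells and 100% = median of positive control wells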
* = called active by the depositor.

Screening COc1ccc(CN(C)C[C@H]2OCCCC[C@@H](C)Oc3ccc(NS(=O)(=O)c4ccc(Cl)cc4)cc3C(=O)N([C@@H](C)CO)C[C@@H]2C)cc1 returned Pf Dd2 growth -72, KDM4C inh 4 and T cruzi growth-1 30.
`CCCC#Cc1ccc2c(c1)O[C@H](CN(C)Cc1ccc3c(c1)OCO3)[C@H](C)CN([C@H](C)CO)S2(=O)=O` gave Pf Dd2 growth inconclusive, IDH1 R132H inh -1, T cruzi growth-1 130*, T cruzi growth-2 100*, T cruzi growth-3 110*, NIH3T3 tox 6 and 3T3 cytotox 2 104*.
`CN(C)c1ccc2c(c1)[C@H]1C[C@H](CC(=O)NCc3ccc(Oc4ccccc4)cc3)O[C@H](CO)[C@H]1O2` gave Pf Dd2 growth -90*, IDH1 R132H inh -2, KDM4C inh 9, T cruzi growth-1 135*, T cruzi growth-2 76, T cruzi growth-3 32, NIH3T3 tox -9 and 3T3 cytotox 2 56*.
Screening Cc1nn(Cc2ccc(F)cc2)c(C)c1NC(=O)C1CC(c2c(F)cccc2Cl)=NO1 (stereo not drawn) returned IDH1 R132H inh 0.
`C[C@H](CO)N1C[C@H](C)[C@@H](CN(C)S(=O)(=O)c2ccccc2F)Oc2cc(C#Cc3ccccc3)ccc2S1(=O)=O` gave Pf Dd2 growth -74, IDH1 R132H inh 1, KDM4C inh -2, T cruzi growth-1 123*, T cruzi growth-2 107*, T cruzi growth-3 116*, NIH3T3 tox 3 and 3T3 cytotox 2 inconclusive.
COc1cccc(C#Cc2ccc3c(c2)O[C@H](CN(C)C(C)=O)[C@@H](C)CN([C@H](C)CO)S3(=O)=O)c1 was read as Pf Dd2 growth -71, IDH1 R132H inh 0, KDM4C inh -1, T cruzi growth-1 inconclusive, T cruzi growth-2 105*, T cruzi growth-3 38, NIH3T3 tox 10 and 3T3 cytotox 2 35*.
`C(=C\c1ccc(C2[C@@H]3CN(Cc4ccccn4)C[C@H]2N3)cc1)/c1ccccc1` (stereo partly drawn) gave Pf Dd2 growth -76 and KDM4C inh 0.
Screening Cc1cc(C(=O)O)ccc1NC(=O)CNC(=O)C1CCCCC1 returned IDH1 R132H inh 0.
For O=C(CSc1nc(-c2ccccc2)cs1)Nc1ccccc1 the results were IDH1 R132H inh 0.
`C[C@@H]1CN([C@H](C)CO)S(=O)(=O)c2ccc(C#CCN(C)C)cc2O[C@H]1CN(C)Cc1ccccn1` gave Pf Dd2 growth -52, IDH1 R132H inh 1, KDM4C inh 4, T cruzi growth-1 inconclusive, T cruzi growth-2 97*, T cruzi growth-3 74, NIH3T3 tox 17 and 3T3 cytotox 2 26*.
Screening COc1ccc(S(=O)(=O)N(C)C[C@H]2OCCCC[C@H](C)Oc3ccc(NS(=O)(=O)c4ccc(C)cc4)cc3C(=O)N([C@H](C)CO)C[C@@H]2C)cc1 returned Pf Dd2 growth -47, IDH1 R132H inh -1, KDM4C inh -1, T cruzi growth-1 inconclusive, T cruzi growth-2 110*, T cruzi growth-3 66, NIH3T3 tox 1 and 3T3 cytotox 2 -31.
Cc1nc(SCC(=O)Nc2ccc(F)cc2)nc2c1CCCC2 was read as IDH1 R132H inh 1.
Screening C[C@@H]1CN([C@@H](C)CO)S(=O)(=O)c2ccc(/C=C/c3ccccc3)cc2O[C@@H]1CN(C)C(=O)Nc1cccc(F)c1 returned Pf Dd2 growth -54, IDH1 R132H inh 0, KDM4C inh 0, T cruzi growth-1 127*, T cruzi growth-2 101*, T cruzi growth-3 105*, NIH3T3 tox inconclusive and 3T3 cytotox 2 29*.
For CCn1c2ccccc2n2c(SCC(=O)Nc3ccc(Cl)cc3)nnc12 the results were IDH1 R132H inh -1.
For CN(CCO)c1ccc(/C=N/NC(=O)CCCCCC(=O)NO)cc1 the results were IDH1 R132H inh 0.
`CCCN(C)C[C@@H]1Oc2cc(C#CC3CCCC3)ccc2S(=O)(=O)N([C@@H](C)CO)C[C@H]1C` gave Pf Dd2 growth -54, IDH1 R132H inh -2, KDM4C inh 4, T cruzi growth-1 103*, T cruzi growth-2 108*, T cruzi growth-3 77, NIH3T3 tox 39* and 3T3 cytotox 2 104*.
For CCCC#Cc1ccc([C@@H]2[C@H](C#N)N(C(=O)C3CCCC3)[C@H]2CO)cc1 the results were Pf Dd2 growth -54, KDM4C inh 3, T cruzi growth-1 99*, T cruzi growth-2 98*, T cruzi growth-3 106*, NIH3T3 tox 26 and 3T3 cytotox 2 78*.
`O=C(Nc1ccccc1)c1ccc(CSc2nnc(-c3ccncc3)n2-c2ccccc2)cc1` gave IDH1 R132H inh 0.
For Cc1noc(C)c1S(=O)(=O)Nc1ccc2c(c1)C(=O)N([C@H](C)CO)C[C@@H](C)[C@@H](CN(C)Cc1ccc(C(F)(F)F)cc1)OCCCC[C@@H](C)O2 the results were Pf Dd2 growth -27, KDM4C inh 2 and T cruzi growth-1 93.
Screening CCCNC(=O)N1[C@H](CNC(C)=O)[C@@H](c2ccc(-c3ccccc3)cc2)[C@@H]1CO returned Pf Dd2 growth -2, KDM4C inh -1, T cruzi growth-1 110*, T cruzi growth-2 29, T cruzi growth-3 -29, NIH3T3 tox -8 and 3T3 cytotox 2 14.
Screening CC(C)C#Cc1ccc2c(c1)O[C@@H](CN(C)C(=O)c1ccccc1)[C@H](C)CN([C@@H](C)CO)S2(=O)=O returned Pf Dd2 growth -67, IDH1 R132H inh -1, KDM4C inh -1 and T cruzi growth-1 92.
